Experimental data: ChEMBL document CHEMBL1156170, “Enhanced Nrf2-dependent induction of glutathione in mouse embryonic fibroblasts by isoselenocyanate analog of sulforaphane” (Bioorg Med Chem Lett, 2010)
Active and inactive are the calls of the source. The calls are words filed in the database; no cut-off is given here.

Columns and labels:
[1] = biological target: T1, Nuclear factor erythroid 2-related factor 2 (Mus musculus) (UniProt Q60795); experiment: Induction of NrF2-mediated glutathione production in wild type MEF at 20 uM after 24 hrs using Elmans reagent relative to control; type: functional
T1 sequence (whole entry): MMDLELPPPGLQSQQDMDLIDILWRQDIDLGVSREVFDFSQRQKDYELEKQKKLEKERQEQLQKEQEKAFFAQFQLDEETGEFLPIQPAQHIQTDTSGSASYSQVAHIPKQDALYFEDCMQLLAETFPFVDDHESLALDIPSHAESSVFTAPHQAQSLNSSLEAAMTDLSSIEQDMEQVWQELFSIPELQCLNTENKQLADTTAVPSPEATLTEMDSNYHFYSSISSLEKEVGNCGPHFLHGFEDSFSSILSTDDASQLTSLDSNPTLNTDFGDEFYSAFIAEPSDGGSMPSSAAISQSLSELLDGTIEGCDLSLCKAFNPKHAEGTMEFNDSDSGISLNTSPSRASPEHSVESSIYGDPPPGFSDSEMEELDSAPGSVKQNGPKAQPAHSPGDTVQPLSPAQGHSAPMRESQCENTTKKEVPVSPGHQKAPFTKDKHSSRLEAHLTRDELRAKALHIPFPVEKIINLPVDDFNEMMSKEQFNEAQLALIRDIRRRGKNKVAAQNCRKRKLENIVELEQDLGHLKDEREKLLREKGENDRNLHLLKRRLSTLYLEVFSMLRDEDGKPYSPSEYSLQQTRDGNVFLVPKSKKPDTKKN
How it was run: (§1)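 Wildtype or Nrf2−/− MEF at 50% confluence given vehicle or 10 or 20 μM for 0, 6, 9 or 24 h; washed, lysed in 5% metaphosphoric acid, protein removed by centrifugation. Free GSH by enzymatic recycling with Ellman's reagent, absorbance over time; normalized to BCA protein and to vehicle control; mean ± SD, n=3.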

[2] = biological target: T2, Nuclear factor erythroid 2-related factor 2 (Homo sapiens) (UniProt Q16236); experiment: Induction of NrF2 in human HepG2 cells at 20 uM after 6 hrs by ARE-luciferase reporter gene assay relative to control; type: functional, cell-based
T2 sequence (whole entry): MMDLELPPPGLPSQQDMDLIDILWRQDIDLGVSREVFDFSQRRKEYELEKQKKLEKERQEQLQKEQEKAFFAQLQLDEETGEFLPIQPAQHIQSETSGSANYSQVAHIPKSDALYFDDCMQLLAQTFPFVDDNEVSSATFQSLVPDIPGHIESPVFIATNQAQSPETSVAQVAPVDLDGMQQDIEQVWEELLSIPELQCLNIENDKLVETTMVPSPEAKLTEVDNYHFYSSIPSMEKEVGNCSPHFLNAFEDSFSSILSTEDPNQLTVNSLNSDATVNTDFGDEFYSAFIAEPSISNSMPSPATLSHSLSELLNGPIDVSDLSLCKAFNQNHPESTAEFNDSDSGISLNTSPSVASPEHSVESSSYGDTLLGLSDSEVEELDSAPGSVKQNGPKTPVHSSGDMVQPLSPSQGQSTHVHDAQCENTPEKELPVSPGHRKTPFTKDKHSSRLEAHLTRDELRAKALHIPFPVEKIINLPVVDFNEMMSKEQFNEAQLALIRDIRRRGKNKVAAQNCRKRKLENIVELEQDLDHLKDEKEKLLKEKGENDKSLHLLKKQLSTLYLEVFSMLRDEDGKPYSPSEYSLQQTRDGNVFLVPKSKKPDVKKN
How it was run: (§2)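 HepG2 ARE-luciferase reporter cells at 50% confluence, fresh medium with vehicle or 5, 10 or 20 μM compound for 6 h. Washed in PBS, lysed, luciferase activity of extracts read in single-tube luminometer; normalized to vehicle control; mean ± SD of 3 independent experiments.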

HepG2 [3] = experiment: Cytotoxicity against human HepG2 cells assessed as cell viability at 50 uM after 6 hrs by MTS assay; type: functional, cell-based
[4] = biological target: T1, Nuclear factor erythroid 2-related factor 2 (Mus musculus); experiment: Induction of nuclear NrF2-mediated GCLc expression in wild type MEF at 20 uM after 24 hrs by Western blotting relative to control; type: functional
How it was run: (§3)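 Wildtype or Nrf2−/− MEF at 50% confluence given vehicle or 10 or 20 μM for 24 h; cytoplasmic extracts, 50 μg protein per lane, 4-20% gradient gel, nitrocellulose, western blot for GCLc with HRP secondary and chemiluminescence. GCLc normalized to actin, then to vehicle control; mean ± SD of 3 independent experiments.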

HepG2 [5] = experiment: Cytotoxicity against human HepG2 cells assessed as cell viability at 10 uM after 6 hrs by MTS assay; type: functional, cell-based
[6] = biological target: T1, Nuclear factor erythroid 2-related factor 2 (Mus musculus); experiment: Reduction of NrF2-mediated glutathione production in wild type MEF at 10 uM after 6 hrs using Elmans reagent relative to control; type: functional; parameters: scale not given: the % may be the effect or the level left; how it was run: as §1
[7] = biological target: T1, Nuclear factor erythroid 2-related factor 2 (Mus musculus); experiment: Induction of NrF2-mediated glutathione production in wild type MEF at 10 uM after 24 hrs using Elmans reagent relative to control; type: functional; how it was run: as §1
[8] = biological target: T2, Nuclear factor erythroid 2-related factor 2 (Homo sapiens); experiment: Induction of NrF2 in human HepG2 cells at 10 uM after 6 hrs by ARE-luciferase reporter gene assay; type: functional, cell-based; how it was run: as §2
[9] = biological target: T1, Nuclear factor erythroid 2-related factor 2 (Mus musculus); experiment: Induction of nuclear NrF2 expression in wild type MEF […] at 10 to 20 uM after 24 hrs by Western blotting relative to control; type: functional
How it was run: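 Wildtype MEF at 50% confluence treated with vehicle or 10 or 20 μM for 24 h; washed, trypsinized, nuclear extracts prepared. 20 μg nuclear protein per lane, 4-20% gradient gel, nitrocellulose, milk block, primary antibody overnight 4 °C, HRP secondary, chemiluminescence. Nrf2 band normalized to Lamin A, then to vehicle control; mean ± SD, n=3.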

[10] = biological target: T1, Nuclear factor erythroid 2-related factor 2 (Mus musculus); experiment: Reduction of NrF2-mediated glutathione production in wild type MEF at 20 uM after 6 hrs using Elmans reagent relative to control; type: functional; parameters: scale not given: the % may be the effect or the level left; how it was run: as §1
HepG2 [11] = experiment: Cytotoxicity against human HepG2 cells assessed as cell viability at 50 uM after 6 hrs by MTS assay relative to control; type: functional; conditions: HepG2, 6 h, read-out: Activity
HepG2 [12] = experiment: Cytotoxicity against human HepG2 cells assessed as decrease in cell viability at 10 to 20 uM after 6 hrs by MTS assay; type: functional, cell-based
[13] = biological target: T1, Nuclear factor erythroid 2-related factor 2 (Mus musculus); experiment: Induction of NrF2-mediated glutathione production in wild type MEF at 10 uM after 6 hrs using Elmans reagent relative to control; type: functional; how it was run: as §1
[14] = biological target: T1, Nuclear factor erythroid 2-related factor 2 (Mus musculus); experiment: Induction of NrF2-mediated glutathione production in wild type MEF at 10 uM after 9 hrs using Elmans reagent relative to control; type: functional; how it was run: as §1
MEF [15] = experiment: Cytotoxicity against NrF2 deficient MEF; type: cell-based; conditions: mouse
[16] = biological target: T1, Nuclear factor erythroid 2-related factor 2 (Mus musculus); experiment: Ratio of compound to sulforaphane activity for induction of nuclear NrF2 mediated GCLc in wild type MEF; type: functional
[17] = biological target: T2, Nuclear factor erythroid 2-related factor 2 (Homo sapiens); experiment: Ratio of compound to sulforaphane for induction of NrF2 in human HepG2 cells; type: functional, cell-based
MEF [18] = experiment: Cytotoxicity against wild type MEF; type: cell-based; conditions: mouse
MEF [19] = experiment: Induction of glutathione production in NrF2 deficient MEF at 10 uM after 24 hrs using Elmans reagent relative to control; type: functional, Mus musculus; how it was run: as §1
[20] = biological target: T2, Nuclear factor erythroid 2-related factor 2 (Homo sapiens); experiment: Induction of NrF2 in human HepG2 cells after 6 hrs by ARE-luciferase reporter gene assay; type: functional, cell-based; how it was run: as §2
MEF [21] = experiment: Induction of GCLc in NrF2-deficient MEF at 20 uM after 24 hrs by Western blotting relative to control; type: functional, cell-based; conditions: Mus musculus; how it was run: as §3
MEF [22] = experiment: Induction of glutathione production in NrF2 deficient MEF at 20 uM after 24 hrs using Elmans reagent relative to control; type: functional, Mus musculus; how it was run: as §1
HepG2 [23] = experiment: Cytotoxicity against human HepG2 cells assessed as cell viability at 20 uM after 6 hrs by MTS assay; conditions: HepG2, 6 h, read-out: Activity
HepG2 [24] = experiment: Cytotoxicity against human HepG2 cells assessed as decrease in cell viability after 6 hrs by MTS assay; type: functional, cell-based

SMILES | Activity [1] | Activity [2] | Activity (HepG2 [3]) | fold change (FC) [4] | Activity (HepG2 [5]) | Activity [6] [%] | Activity [7] | Activity [8] | fold change (FC) [9] | Activity [10] [%] | viability at 50 µM (HepG2 [11]) [%] | Activity (HepG2 [12]) | also measured
C[S+]([O-])CCCCN=C=S (centres undefined) | inactive | Active | inactive | 3.2 | inactive | 40 | Active | Active | 3.5 | 20 | – | – | –
S=C=NCCc1ccccc1 | – | – | inactive | – | – | – | – | – | – | – | – | – | –
S=C=NCc1ccccc1 | – | – | inactive | – | – | – | – | – | – | – | – | – | –
[Se]=C=NCc1ccccc1 [BENZYLISOSELENOCYANATE] | – | – | – | – | – | – | – | – | – | – | 0 | Active | –
[Se]=C=NCCc1ccccc1 [PHENETHYLISOSELENOCYANATE] | – | – | – | – | – | – | – | – | – | – | 14 | Active | –
C[S+]([O-])CCCCN=C=[Se] (centres undefined) [SUFORAPHANE ISOSELENOCYANATE] | Active | 5 | – | 4.1 | inactive | 40 | 160% | Active | 4.5 | 20 | 0 | Active | Activity [13]: Active; Activity [14]: Active; Activity (MEF [15]): Non-toxic; Activity [16]: 30%; Ratio [17]: 4; Activity (MEF [18]): Non-toxic; Activity (MEF [19]): 90%; Activity [20]: Dose-dependent effect; Activity (MEF [21]): inactive; Activity (MEF [22]): 70%; viability at 20 µM (HepG2 [23]): 50%; Activity (HepG2 [24]): Dose-dependent effect
